How the values were obtained:
h-NTPDase1 = biological target: T1, h-NTPDase1 (Homo sapiens, UniProt P49961); assay: h-NTPDase activity assay; type: biochemical; details: for inhibition at 100 µM: read-out: % Inhibition h-NTPDase1
T1 sequence (P49961 1-510): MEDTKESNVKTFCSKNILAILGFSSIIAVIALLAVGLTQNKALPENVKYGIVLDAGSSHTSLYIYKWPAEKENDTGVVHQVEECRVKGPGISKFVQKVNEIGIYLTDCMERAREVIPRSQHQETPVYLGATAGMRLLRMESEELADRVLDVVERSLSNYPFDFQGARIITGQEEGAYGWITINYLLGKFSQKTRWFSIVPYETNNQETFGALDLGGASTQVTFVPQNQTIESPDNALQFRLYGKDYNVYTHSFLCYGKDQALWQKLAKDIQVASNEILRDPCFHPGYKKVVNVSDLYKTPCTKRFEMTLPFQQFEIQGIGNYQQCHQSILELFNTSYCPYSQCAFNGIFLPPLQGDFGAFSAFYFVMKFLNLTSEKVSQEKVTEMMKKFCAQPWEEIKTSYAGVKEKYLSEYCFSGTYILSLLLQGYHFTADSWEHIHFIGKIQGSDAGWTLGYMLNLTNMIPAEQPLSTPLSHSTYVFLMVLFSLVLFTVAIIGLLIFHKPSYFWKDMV

h-NTPDase2 = biological target: T2, h-NTPDase2 (Homo sapiens, UniProt Q9Y5L3); assay: h-NTPDase activity assay; type: biochemical; details: for inhibition at 100 µM: read-out: % Inhibition h-NTPDase2
T2 sequence (Q9Y5L3 1-495): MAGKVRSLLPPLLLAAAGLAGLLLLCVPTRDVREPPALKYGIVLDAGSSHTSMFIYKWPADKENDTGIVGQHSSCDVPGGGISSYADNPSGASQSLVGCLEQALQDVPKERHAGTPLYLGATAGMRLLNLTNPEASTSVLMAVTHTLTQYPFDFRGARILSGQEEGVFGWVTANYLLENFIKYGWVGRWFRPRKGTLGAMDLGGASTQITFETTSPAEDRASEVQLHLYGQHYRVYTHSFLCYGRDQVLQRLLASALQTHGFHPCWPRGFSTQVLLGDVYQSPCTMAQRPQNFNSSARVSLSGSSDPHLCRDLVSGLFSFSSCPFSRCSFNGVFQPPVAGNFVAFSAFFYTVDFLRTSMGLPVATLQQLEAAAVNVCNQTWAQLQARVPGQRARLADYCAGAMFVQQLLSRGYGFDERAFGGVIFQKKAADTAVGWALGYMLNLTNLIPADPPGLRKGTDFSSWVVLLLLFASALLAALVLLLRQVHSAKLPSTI

h-NTPDase3 = biological target: T3, h-NTPDase3 (Homo sapiens, UniProt O75355); assay: h-NTPDase activity assay; type: biochemical; details: for inhibition at 100 µM: read-out: % Inhibition h-NTPDase3
T3 sequence (O75355 1-529): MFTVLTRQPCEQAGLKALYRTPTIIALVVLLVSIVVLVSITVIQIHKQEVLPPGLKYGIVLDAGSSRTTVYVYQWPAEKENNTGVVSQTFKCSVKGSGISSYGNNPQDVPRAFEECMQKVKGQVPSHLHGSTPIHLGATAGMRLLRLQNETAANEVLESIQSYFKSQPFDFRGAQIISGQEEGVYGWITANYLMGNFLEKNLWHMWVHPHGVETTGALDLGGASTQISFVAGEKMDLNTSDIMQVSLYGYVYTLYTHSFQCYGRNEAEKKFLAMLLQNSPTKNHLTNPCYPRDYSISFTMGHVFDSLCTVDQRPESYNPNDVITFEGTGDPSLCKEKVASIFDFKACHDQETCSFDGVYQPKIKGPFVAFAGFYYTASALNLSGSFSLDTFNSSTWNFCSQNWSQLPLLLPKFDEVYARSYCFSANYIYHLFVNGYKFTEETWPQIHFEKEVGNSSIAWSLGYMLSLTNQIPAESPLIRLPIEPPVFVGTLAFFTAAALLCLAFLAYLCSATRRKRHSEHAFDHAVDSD
Outline: (§1)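 Human NTPDase1, -2, -3 or -8 came from COS-7 cells transfected with plasmids via Lipofectamine, harvested at 44–48 h, sonicated and cleared of nuclei, with protein measured by Bradford. Enzyme per well was 12, 37, 43 or 63 ng respectively. Compound (0.1 mM final) was pre-incubated 10 min at 37 °C in 50 mM Tris–HCl, 5 mM CaCl2, pH 7.4. The reaction was started with ATP (100 µM), run 15 min, and stopped with malachite green; Pi was read at 630 nm.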

h-NPP1 = biological target: T4, h-NPP1 (Homo sapiens, UniProt P22413); assay: h-NPP1 activity assay; type: biochemical; details: for inhibition at 100 µM: read-out: % Inhibition h-NPP1
T4 sequence (P22413 1-925): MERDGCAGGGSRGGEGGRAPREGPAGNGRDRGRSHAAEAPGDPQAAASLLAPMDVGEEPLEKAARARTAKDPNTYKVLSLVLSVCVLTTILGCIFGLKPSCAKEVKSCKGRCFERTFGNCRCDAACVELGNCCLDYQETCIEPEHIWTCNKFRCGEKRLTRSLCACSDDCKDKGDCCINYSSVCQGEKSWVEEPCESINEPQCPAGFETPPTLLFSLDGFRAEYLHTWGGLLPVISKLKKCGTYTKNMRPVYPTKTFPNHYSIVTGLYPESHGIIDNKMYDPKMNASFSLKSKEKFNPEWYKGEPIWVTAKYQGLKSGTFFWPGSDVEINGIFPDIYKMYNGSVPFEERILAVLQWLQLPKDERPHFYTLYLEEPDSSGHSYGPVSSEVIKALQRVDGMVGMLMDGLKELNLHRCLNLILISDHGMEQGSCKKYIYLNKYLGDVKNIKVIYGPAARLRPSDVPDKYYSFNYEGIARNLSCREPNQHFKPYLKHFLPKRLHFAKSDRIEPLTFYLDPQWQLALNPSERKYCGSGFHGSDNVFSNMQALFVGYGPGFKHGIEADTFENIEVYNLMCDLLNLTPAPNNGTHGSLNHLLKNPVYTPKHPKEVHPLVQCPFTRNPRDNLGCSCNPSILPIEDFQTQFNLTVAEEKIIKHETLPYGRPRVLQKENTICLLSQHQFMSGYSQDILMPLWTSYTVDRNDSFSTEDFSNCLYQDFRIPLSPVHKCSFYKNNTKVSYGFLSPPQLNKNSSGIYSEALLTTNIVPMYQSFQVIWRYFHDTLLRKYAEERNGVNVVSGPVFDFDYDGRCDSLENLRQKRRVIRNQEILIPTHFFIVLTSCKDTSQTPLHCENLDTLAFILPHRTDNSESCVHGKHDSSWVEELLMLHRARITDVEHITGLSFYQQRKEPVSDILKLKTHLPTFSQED

h-e5’NT = biological target: T5, h-e5’NT (Homo sapiens, UniProt P21589); assay: h-e5’NT activity assay; type: biochemical; details: for inhibition at 100 µM: read-out: % Inhibition h-e5’NT
T5 sequence (P21589 27-574): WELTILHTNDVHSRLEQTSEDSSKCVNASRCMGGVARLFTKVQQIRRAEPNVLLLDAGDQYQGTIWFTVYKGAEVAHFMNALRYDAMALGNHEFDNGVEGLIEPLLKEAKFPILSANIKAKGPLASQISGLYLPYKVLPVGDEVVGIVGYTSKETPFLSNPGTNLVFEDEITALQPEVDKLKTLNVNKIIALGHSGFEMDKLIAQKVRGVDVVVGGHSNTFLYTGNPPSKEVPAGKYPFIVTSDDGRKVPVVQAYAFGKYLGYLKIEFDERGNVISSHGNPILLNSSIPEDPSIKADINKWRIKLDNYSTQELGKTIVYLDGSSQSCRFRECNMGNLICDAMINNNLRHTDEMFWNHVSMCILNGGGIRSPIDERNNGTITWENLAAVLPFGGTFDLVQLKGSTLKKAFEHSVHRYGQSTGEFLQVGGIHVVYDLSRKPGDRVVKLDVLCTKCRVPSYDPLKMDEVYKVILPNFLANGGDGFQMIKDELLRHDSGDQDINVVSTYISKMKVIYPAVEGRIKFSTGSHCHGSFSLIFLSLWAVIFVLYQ
Outline: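 Human ecto-5′-nucleotidase from transfected COS-7 cells was pre-incubated 10 min at 37 °C with compound (0.1 mM final) in 50 mM Tris–HCl with MgCl₂ and CaCl₂, pH 7.4. The reaction was started with AMP (2 mM solution as added) and run 20 min at 37 °C. Released phosphate was detected with malachite green at 630 nm, in triplicate.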

MTT assay = type: cell-based, human; details: human, MCF-7 breast cancer cells, MCF-7, 100 μM; for cytotoxicity at 24 h, 100 µM: % Cytotoxicity ± SD; for viability at 24 h, 100 µM: % Viability
[1] = system: MCF-7 breast cancer cells; assay: MTT assay; type: cell-based, human; details: MCF-7, 100 μM, 24 h, 100 µM
h-NTPDases = assay: h-NTPDase activity assay, all four isoenzymes; type: biochemical, human
Outline: as §1

h-NTPDase8 = biological target: T6, h-NTPDase8 (Homo sapiens, UniProt Q5MY95); assay: h-NTPDase activity assay; type: biochemical
T6 sequence (Q5MY95 1-495): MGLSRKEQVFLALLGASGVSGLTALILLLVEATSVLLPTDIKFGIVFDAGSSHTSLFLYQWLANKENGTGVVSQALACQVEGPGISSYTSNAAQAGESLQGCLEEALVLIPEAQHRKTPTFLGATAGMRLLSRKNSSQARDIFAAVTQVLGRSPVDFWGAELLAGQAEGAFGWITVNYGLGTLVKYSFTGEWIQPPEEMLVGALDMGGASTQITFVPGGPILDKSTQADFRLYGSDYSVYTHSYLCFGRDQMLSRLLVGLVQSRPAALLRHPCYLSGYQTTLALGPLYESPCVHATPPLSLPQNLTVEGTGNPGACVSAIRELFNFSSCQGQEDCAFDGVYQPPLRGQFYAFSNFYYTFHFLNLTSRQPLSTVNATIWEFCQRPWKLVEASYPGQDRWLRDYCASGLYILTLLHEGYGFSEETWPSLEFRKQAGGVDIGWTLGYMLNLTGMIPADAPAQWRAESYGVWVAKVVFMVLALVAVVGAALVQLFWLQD

[2] = system: h-NTPDase1, -2, -3, and -8 isoenzymes, h-NPP1, and h-e5′NT; assay: Enzymatic assays, all ectonucleotidases; type: biochemical, human; details: at 100 µM

Row | inhibition at 100 µM (h-NTPDase1) | inhibition at 100 µM (h-NTPDase2) | inhibition at 100 µM (h-NTPDase3) | IC50 (h-NPP1) | inhibition at 100 µM (h-NPP1) | IC50 (h-e5’NT) | inhibition at 100 µM (h-e5’NT) | activity against all four h-NTPDase isoenzymes (h-NTPDases) | inhibition at 100 µM (h-NTPDase8; read-out: % Inhibition h-NTPDase8, at 100 µM) | % inhibition for all enzymes except h-e5′NT [2] | IC50 (h-NTPDase1) | IC50 (h-NTPDase2) | IC50 (h-NTPDase3) | IC50 (h-NTPDase8) | Compound | cytotoxicity at 24 h, 100 µM (MTT assay) | viability at 24 h, 100 µM (MTT assay) | % Viability [1] | % Cytotoxicity ± SD [1]
1 | 33.1% | 26.2% | 35.6% | 13.5 ± 1.24 µM | 85.5% | 0.44 ± 0.07 µM | 72.4% | poor activity |  |  |  |  |  |  | O=C(NCc1ccc(Cl)cc1Cl)c1ccc2ncccc2c1 [Compound 4j, N-(2,4-dichlorobenzyl)quinoline-6-carboxamide] | 55 ± 1.36% | 43 to 45% | 45.0% | 
2 |  |  |  |  |  | 42.1 ± 7.8 µM |  |  |  |  |  |  |  |  | Cc1ccc(C(=O)Nc2ccc(S(=O)(=O)O)c3cc(S(=O)(=O)O)cc(S(=O)(=O)O)c23)cc1NC(=O)c1cccc(NC(=O)Nc2cccc(C(=O)Nc3cc(C(=O)Nc4ccc(S(=O)(=O)O)c5cc(S(=O)(=O)O)cc(S(=O)(=O)O)c45)ccc3C)c2)c1 [Suramin, reference compound] |  |  |  | 
3 | 37% |  | 30.6% | 0.23 ± 0.02 µM | 67% | 0.092 ± 0.02 µM | 67.9% | poor activity |  |  |  |  |  |  | O=C(NCc1ccc(Cl)cc1)c1ccc2ncccc2c1 [Compound 4a, N-(4-chlorobenzyl)quinoline-6-carboxamide] | 37% | 62.7% |  | 37.3 ± 1.80%
4 | 19.5% | 39.6% | 25.1% |  |  | 0.99 ± 0.13 µM | 54.9% | poor activity | 29.8% | less than 50% |  |  |  |  | COc1ccc(CNC(=O)c2ccc3ncccc3c2)c(OC)c1 [Compound 4i, N-(2,4-dimethoxybenzyl)quinoline-6-carboxamide] | 41.5 ± 0.31% | 58.5% |  | 
5 |  |  |  |  |  |  |  |  |  |  | 16.1 ± 1.02 µM | 24.1 ± 3.01 µM | 4.31 ± 0.41 µM | 101 ± 2.34 µM | Nc1c(S(=O)(=O)O)cc(Nc2ccc(Nc3nc(Cl)nc(Nc4cccc(S(=O)(=O)O)c4)n3)c(S(=O)(=O)O)c2)c2c1C(=O)c1ccccc1C2=O [Reactive blue 2, reference compound] |  |  |  | 
